Test results published in PMC4802972 (Biochimica et biophysica acta, 2014).
Read-outs that look alike come from different tables or passages of the source.

Columns and labels:
[1] = system: S. aureus BstA; format: biochemical, Staphylococcus aureus; settings: for reduction of enzymatic rate compared to untreated +BstA reaction / reaction rate of +BstA reaction after treatment: 1 mM phenanthroline, 220 nM BstA; for reaction rate of +BstA reaction after treatment: 50 μM BSH, 23°C
[2] = system: S. aureus BstA; experiment: Direct BstA reactions; format: biochemical, Staphylococcus aureus; settings: for BstA dependence of reaction with BSH: with and without BstA
Summary of the method: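 Purified His6-tag-cleaved S. aureus BstA, expressed in E. coli C41 (DE3). Cerulenin and BSH, 500 μM each, reacted with and without 220 nM BstA. Samples diluted 5-fold into 10 mM methanesulfonic acid, concentrated, then run on C18 reverse-phase HPLC at 0.4 mL/min with a 0–70% B gradient over 40 min (A 0.05% TFA-water, B 60% acetonitrile-water). Detection at 220 nm.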

[3] = target: T1, BstA (Staphylococcus aureus, UniProt A0A0H2XDW9); experiment: Saturation kinetics of BstA; format: biochemical; settings: for kcat: pH 7.0, BSH and mBCl at 37°C with 220 nM BstA, CDNB at 23°C with 2.8 μM BstA
[4] = cited from earlier work
[5] = system: S. aureus FosB; settings: read-out: Km of FosB for BSH; cited from earlier work
[6] = Direct non-enzymatic reaction with BSH
[7] = target: T1, BstA; experiment: Inhibition constants of carboxamido-1,3,4-oxadiazole kinase inhibitors; format: biochemical
[8] = system: S. aureus MW2; settings: cited from earlier work
[9] = + 220 nM BstA, 50 μM thiol, 50 μM mBCl, pH 7.0
[10] = − BstA, 50 μM thiol, 50 μM mBCl, pH 7.0

Question: What does the source list for `c1cnc2c(c1)ccc1ncccc12` [1,7-phenanthroline]?
Answer: reduction of enzymatic rate compared to untreated +BstA reaction [1]: 27%; reaction rate of +BstA reaction after treatment ([1]; 50 μM mBCl): 105 nmol/min/mg

Question: For `c1cnc2c(c1)ccc1cccnc12` [1,10-phenanthroline], which “reduction of enzymatic rate compared to untreated +BstA reaction” value [1] is on record?
Answer: Its value is greater than 99%.

Question: And the “reaction rate of +BstA reaction after treatment” value ([1]; 50 μM mBCl)?
Answer: The value was 12.5 ± 0.7 nmol/min/mg.

Question: Which “BstA dependence of reaction with BSH” value [2] does the source give for `CCCCCC(O)/C=C/C=O` (centres unmarked) [4-hydroxynonenal] here?
Answer: The value was “BstA-independent”.

Question: With `N[C@@H](CS)C(=O)N[C@H]1[C@@H](O[C@@H](CC(=O)O)C(=O)O)O[C@H](CO)[C@@H](O)[C@@H]1O` [BSH, bacillithiol] as the compound, how does the “Km of BstA for BSH lower than that of S. aureus FosB” value ([3]; BstA vs FosB) read?
Answer: Its value is 260 fold.

Question: And the kcat [3]?
Answer: The kcat was 0.21 ± 0.01 s⁻¹.

Question: What about the “Specific Activity + BstA” value [1, 9] of the same compound?
Answer: The value was 152 ± 8 nmol/min/mg.

Question: What about the “Specific Activity − BstA” value [1, 10] of the same compound?
Answer: Its value is 8.4 ± 0.3 nmol/min/mg.

Question: What about the “thiol pKa” value [4] of the same compound?
Answer: The value was 7.46.

Question: What about the Km [5] of the same compound?
Answer: Its Km is 4.2 ± 0.7 mM.

Question: Which “catalytic efficiency below that of mBCl” value ([3]; CDNB vs mBCl) does the source give for `O=[N+]([O-])c1ccc(Cl)c([N+](=O)[O-])c1` [CDNB, 1-chloro-2,4-dinitrobenzene] here?
Answer: Its value is 8 fold.

Question: What about the kcat [3] of the same compound?
Answer: The kcat was 0.22 ± 0.02 s⁻¹.

Question: Which “Specific Activity + BstA” value [1, 9] does the source give for `CC(C)(COP(=O)(O)OP(=O)(O)OC[C@H]1O[C@@H](n2cnc3c(N)ncnc32)[C@H](O)[C@@H]1OP(=O)(O)O)[C@@H](O)C(=O)NCCC(=O)NCCS` [Coenzyme A, coenzyme A] here?
Answer: Its value is 1.4 ± 0.1 nmol/min/mg.

Question: And the “Specific Activity − BstA” value [1, 10]?
Answer: The value was 1.2 ± 0.1 nmol/min/mg.

Question: What about the “thiol pKa” value [4] of the same compound?
Answer: The value was 9.6.

Question: Which results are given for `N[C@@H](CS)C(=O)O` [Cysteine, cysteine]?
Answer: Specific Activity + BstA [1, 9]: 8.3 ± 0.5 nmol/min/mg; Specific Activity − BstA [1, 10]: 6.7 ± 0.3 nmol/min/mg

Question: Which “effect on BstA activity” value [1] does the source give for `O=C(O)CN(CCN(CC(=O)O)CC(=O)O)CC(=O)O` [EDTA, ethylenediaminetetraacetic acid] here?
Answer: The value was “abolished activity”.

Question: With `N[C@@H](CCC(=O)N[C@@H](CS)C(=O)NCC(=O)O)C(=O)O` [Glutathione, glutathione] as the compound, how does the “Specific Activity + BstA” value ([1]; pH 7) read?
Answer: Its value is 3.9 ± 0.1 nmol/min/mg.

Question: What about the “Specific Activity − BstA” value ([1]; pH 7) of the same compound?
Answer: Its value is 4.4 ± 0.4 nmol/min/mg.

Question: Which results are given for `CC(=O)N[C@@H](CS)C(=O)N[C@H]1[C@@H](OC2[C@H](O)[C@H](O)C(O)[C@H](O)[C@H]2O)O[C@H](CO)[C@@H](O)[C@@H]1O` (some centres unmarked) [Mycothiol, mycothiol]?
Answer: Specific Activity + BstA [1, 9]: 3.3 ± 0.1 nmol/min/mg; Specific Activity − BstA [1, 10]: 3.0 ± 0.1 nmol/min/mg

Question: Which “non-enzymatic rate of adduct formation with BSH” value ([6]; 500 μM cerulenin, 500 μM BSH, −BstA) does the source give for `C/C=C/C/C=C/CCC(=O)[C@H]1O[C@H]1C(N)=O` [cerulenin] here?
Answer: Its value is 170 nmol/min/mg.

Question: What about the “adduct formation rate with BSH, +BstA” value ([2]; 500 μM cerulenin, 500 μM BSH, 220 nM BstA) of the same compound?
Answer: Its value is 300 nmol/min/mg.

Question: What about the “BstA catalyzed reaction rate” value ([2]; cerulenin with BSH, net enzymatic rate) of the same compound?
Answer: Its value is 130 nmol/min/mg.

Question: And the “BstA dependence of reaction with BSH” value [2]?
Answer: The value was “weak substrate”.

Question: What does the source list for `O=C(Nc1nnc(-c2ccc(F)cc2)o1)c1ccc(Br)s1` [compound 3, 5-bromo-N-[5-(4-fluorophenyl)-1,3,4-oxadiazol-2-yl]thiophene-2-carboxamide]?
Answer: Ki [7]: ~3 µM; inhibition of BstA in concentration dependent inhibitor studies ([7]; 5 μM inhibitor): effective inhibitor

Question: With `C=C(CC)C(=O)c1ccc(OCC(=O)O)c(Cl)c1Cl` [etacrynic acid] as the compound, how does the “BstA dependence of reaction with BSH” value [2] read?
Answer: The value was “BstA-independent”.

Question: Which “increase of bstA expression” value [8] does the source give for `OO` [hydrogen peroxide] here?
Answer: The value was 3 fold.

Question: What about the “upregulation of brxB ortholog” value [8] of the same compound?
Answer: Its value is 6 fold.

Question: And the “upregulation of glxA ortholog” value [8]?
Answer: Its value is 2 fold.

Question: Which “increase of bstA expression” value [8] does the source give for `OCl` [hypochlorous acid] here?
Answer: The value was 2 fold.

Question: And the “upregulation of brxB ortholog” value [8]?
Answer: Its value is 2 fold.

Question: What about the “upregulation of glxA ortholog” value [8] of the same compound?
Answer: Its value is 3 fold.

Question: Which “Km below the Km of CDNB” value ([3]; mBCl vs CDNB) does the source give for `Cc1c(C)n2c(CCl)c(C)c(=O)n2c1=O` [mBCl, monochlorobimane] here?
Answer: The value was “over 10 fold”.

Question: And the kcat [3]?
Answer: Its kcat is 0.30 ± 0.02 s⁻¹.

Question: For `CO[C@H]1/C=C/O[C@@]2(C)Oc3c(C)c(O)c4c(c3C2=O)C(=O)C=C(NC(=O)/C(C)=C\C=C\[C@H](C)[C@H](O)[C@@H](C)[C@@H](O)[C@@H](C)[C@H](OC(C)=O)[C@@H]1C)C4=O` [rifamycin S], which “rate of direct reaction with BSH” value ([6]; 50 μM each, pH 7.0 and pH 6.0, BstA-independent) is on record?
Answer: Its value is greater than 35 µM/min.

Question: What about the “BstA dependence of reaction with BSH” value [2] of the same compound?
Answer: The value was “BstA-independent”.

Question: For `C[S+]([O-])CCCCN=C=S` (centres unmarked) [sulforaphane], which “BstA dependence of reaction with BSH” value [2] is on record?
Answer: Its value is “BstA-independent”.
